Results as given in ChEMBL document CHEMBL4837200, “Discovery of Orally Bioavailable Purine-Based Inhibitors of the Low-Molecular-Weight Protein Tyrosine Phosphatase” (J Med Chem, 2021).
Active and inactive are the calls of the source. No cut-off for these calls is given here.

How the values were obtained:
[1] = target: T1, Low molecular weight phosphotyrosine protein phosphatase (Homo sapiens, UniProt P24666); assay: Inhibition of recombinant human LMPTP-A using OMFP or pNPP as substrate by fluorescence assay
T1 sequence (P24666 whole entry): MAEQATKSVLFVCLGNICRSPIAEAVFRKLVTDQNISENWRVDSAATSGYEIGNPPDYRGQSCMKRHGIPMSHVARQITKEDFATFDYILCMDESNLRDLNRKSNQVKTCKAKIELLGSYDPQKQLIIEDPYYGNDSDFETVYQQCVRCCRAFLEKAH
Summary of the method: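 Recombinant human LMPTP-A in 50 mM Bis-Tris pH 6.0, 1 mM DTT, 0.01% Triton X-100, 37°C. With OMFP, fluorescence followed continuously (ex 485/em 525 nm). With pNPP, reaction stopped with 2 volumes 1 M NaOH and absorbance read at 405 nm. IC50 from inhibitor concentration vs % enzyme activity plots; n=4 unless otherwise noted.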

[2] = Half life in C57BL/6 mouse at 10 mg/kg, po measured upto 24 hrs by LC-MS/MS analysis; assay type: ADME, organism-based; conditions: in vivo
[3] = Oral bioavailability in C57BL/6 mouse at 10 mg/kg measured upto 24 hrs by LC-MS/MS analysis; assay type: ADME, organism-based; conditions: in vivo
[4] = Cmax in C57BL/6 mouse at 10 mg/kg, po measured upto 24 hrs by LC-MS/MS analysis; assay type: ADME, organism-based; design: route oral, dose 10 mg/kg, time <=24; conditions: in vivo
[5] = Volume of distribution in C57BL/6 mouse at 2 mg/kg, iv measured upto 24 hrs by LC-MS/MS analysis; assay type: ADME, organism-based; conditions: in vivo
[6] = AUC in C57BL/6 mouse at 10 mg/kg, po measured upto 24 hrs by LC-MS/MS analysis; assay type: ADME, organism-based; design: route oral, dose 10 mg/kg, time <=24; conditions: in vivo
[7] = target: T2, Low molecular weight phosphotyrosine protein phosphatase (Homo sapiens) (UniProt P24666); assay: Uncompetitive inhibition of recombinant human LMPTP-A using OMFP as substrate by Lineweaver-Burk plot analysis
T2 sequence (whole entry): T1 sequence (P24666 whole entry)
Summary of the method: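 Recombinant human LMPTP-A at 20 nM acting on increasing OMFP concentrations with increasing inhibitor concentrations. Buffer was 50 mM Bis-Tris pH 6.0, 1 mM DTT, 0.01% Triton X-100 at 37°C. Fluorescence read continuously (ex 485/em 525 nm). Rates fitted to Michaelis-Menten and mixed-model inhibition equations and shown as Lineweaver-Burk plots. 3 independent experiments in triplicate.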

[8] = Microsomal stability in human liver microsomes assessed as parent compound remaining measured after 1 hr; assay type: ADME, Microsome; conditions: read-out: Stabilty
[9] = Microsomal stability in mouse liver microsomes assessed as parent compound remaining measured after 1 hr; assay type: ADME, Microsome; conditions: read-out: Stabilty
Mus musculus [10] = assay: Reversal of high fat diet induced diabetes in B6 mouse assessed as increase in insulin-stimulated IR tyrosine phosphorylation in liver at 30 mg/kg/day, po administered for 2 weeks by ELISA; assay type: functional, organism-based
Summary of the method: (§1)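 Male C57BL/6 littermates fed 60 kcal% fat chow for 3 months from 1-2 months of age; DIO mice ≥35 g given HFD containing 0.03% w/w compound (about 30 mg/kg/day) or HFD alone for 2 weeks. HFD n=8; treated n=9.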

[11] = target: T2, Low molecular weight phosphotyrosine protein phosphatase (Homo sapiens); assay: Inhibition of LMPTP in human HepG2 cells assessed as increase in insulin-stimulated AKT Thr308 phosphorylation at 500 nM preincubated overnight followed by insulin stimulation for 5 mins by Western blotting analysis; assay type: cell-based
Summary of the method: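 HepG2 cells grown in EMEM with 10% FBS plus penicillin/streptomycin. Serum-starved (0.1% FBS) overnight with DMSO or 500 nM compound, then stimulated with 10 nM bovine insulin for 5 min at 37°C with compound still present. Lysates probed by Western blot for pAKT Thr308, normalized to total AKT or GAPDH. 8 independent experiments.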

Mus musculus [12] = assay: Reversal of high fat diet induced diabetes in B6 mouse assessed as improved glucose tolerance at 30 mg/kg/day, po administered for 2 weeks followed by 13 hrs fasting and measured by IPGTT; assay type: functional, organism-based; summary of the method: as §1
Mus musculus [13] = assay: Reversal of high fat diet induced diabetes in B6 mouse assessed as decrease in fasting insulin levels at 30 mg/kg/day, po administered for 2 weeks by ELISA; assay type: functional, organism-based; summary of the method: as §1
[14] = Plasma protein binding in mouse; assay type: ADME, cell-free
[15] = Plasma protein binding in human; assay type: ADME, cell-free
Mus musculus [16] = assay: Reversal of high fat diet induced diabetes in B6 mouse assessed as increase in insulin-stimulated AKT Thr308 phosphorylation in liver at 30 mg/kg/day, po administered for 2 weeks by Western blotting analysis; assay type: functional, organism-based; summary of the method: as §1

With `Nc1ncn(Cc2c(Cl)cccc2Cl)c2nc(-c3ccccc3Cl)nc1-2` the IC50 [1] was 171 nM.

`Nc1ncn(Cc2c(Cl)cccc2Cl)c2nc(Cl)nc1-2` gave an IC50 [1] of 27800 nM.

For `Cc1ccccc1-c1nc2c(N)ncn(Cc3c(Cl)cccc3Cl)c-2n1`, the t1/2 [2] was 1.35 h, the F [3] was 19% and the IC50 [1] was 20 nM. For the same compound, the Cmax [4] was 134 ng/mL, the Vd [5] was 2.75 L/kg and the AUC [6] was 312 ng·h/mL. The inhibition [7] was “Active”.

Work on `Nc1ncn(Cc2c(Cl)cccc2Cl)c2nc(-c3ccc(F)cc3)nc1-2` yielded an IC50 [1] of 117 nM.

In the case of `Nc1ncn(Cc2c(Cl)cccc2Cl)c2nc(-c3cccc(F)c3)nc1-2`, the IC50 [1] is reported as 239 nM.

In the case of `Nc1ncn(Cc2c(Cl)cccc2Cl)c2nc(-c3ccccc3)nc1-2`, the IC50 [1] is reported as 104 nM.

With `Cc1cccc(C)c1Cn1cnc(N)c2ncnc1-2` the IC50 [1] was 3430 nM.

In the case of `Nc1ncn(Cc2c(Cl)cccc2Cl)c2nc(-c3ccccc3F)nc1-2`, the IC50 [1] is reported as 147 nM.

With `Nc1ncn(Cc2c(Cl)cncc2Cl)c2ncnc1-2` the t1/2 [2] was 0.71 h, the remaining at 1 h [8] was over 90% and the remaining at 1 h [9] was over 90%. The Activity (Mus musculus [10]) was “Active”, the F [3] was 100% and the inhibition [11] was “Active”. The Activity (Mus musculus [12]) was “Active”, the IC50 [1] was 83 nM and the Activity (Mus musculus [13]) was “Active”. The Cmax [4] was 8220 ng/mL, the PPB [14] was 89% and the PPB [15] was 88%. The Vd [5] was 0.81 L/kg, the AUC [6] was 9501 ng·h/mL and the Activity (Mus musculus [16]) was “Active”.

`Cc1cccc(-c2nc3c(N)ncn(Cc4c(Cl)cccc4Cl)c-3n2)c1` showed an IC50 [1] of 87 nM.

`Nc1ncn(Cc2ccccc2Cl)c2ncnc1-2` showed an IC50 [1] of 1930 nM.

`Nc1ncn(Cc2c(Cl)cccc2Cl)c2nc(-c3cccc(Cl)c3)nc1-2` showed an IC50 [1] of 380 nM.

For `N#Cc1ccccc1-c1nc2c(N)ncn(Cc3c(Cl)cccc3Cl)c-2n1`, the IC50 [1] was 245 nM.

In the case of `Nc1ncn(Cc2c(Cl)cccc2Cl)c2nc(-c3ccc(Cl)cc3)nc1-2`, the IC50 [1] is reported as 288 nM.

Work on `Cc1ccccc1-c1nc2c(N)ncn(Cc3c(Cl)cncc3Cl)c-2n1` yielded a t1/2 [2] of 1.55 h, an F [3] of 3% and an IC50 [1] of 6 nM. For the same compound, the Cmax [4] was 17 ng/mL, the Vd [5] was 4.04 L/kg and the AUC [6] was 38 ng·h/mL.

For `Cc1ccc(-c2nc3c(N)ncn(Cc4c(Cl)cccc4Cl)c-3n2)cc1`, the IC50 [1] was 119 nM.

For `Nc1ncn(Cc2cccc(Cl)c2)c2ncnc1-2`, the IC50 [1] was 18500 nM.

In the case of `Nc1ncn(Cc2c(Cl)cccc2Cl)c2ncnc1-2`, the t1/2 [2] is reported as 4.71 h, the F [3] is reported as 66% and the IC50 [1] is reported as 239 nM. For the same compound, the Cmax [4] was 5018 ng/mL, the Vd [5] was 3.01 L/kg and the AUC [6] was 18544 ng·h/mL.

With `Nc1ncn(Cc2ccc(Cl)cc2Cl)c2ncnc1-2` the IC50 [1] was 1020 nM.

In the case of `Nc1ncn(Cc2ccccc2)c2ncnc1-2` [3-BENZYLADENINE], the IC50 [1] is reported as 13600 nM.

In the case of `Nc1ncn(Cc2ccc(Cl)cc2)c2ncnc1-2`, the IC50 [1] is reported as 19400 nM.

`Nc1ncn(Cc2c(Cl)cccc2Cl)c2nc(Br)nc1-2` gave an IC50 [1] of 17600 nM.

`COc1ccccc1-c1nc2c(N)ncn(Cc3c(Cl)cccc3Cl)c-2n1` showed an IC50 [1] of 106 nM.

`Cc1nc2c(N)ncn(Cc3c(Cl)cccc3Cl)c-2n1` showed an IC50 [1] of 306 nM.
